Experiments:
NCI-H460 = assay: Growth inhibition of human NCI-H460 cells after 4 days by MTT assay; assay type: functional, cell-based; conditions: NCI-H460, 96 h
How it was run: (§1)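 Cell lines from NCI, grown in RPMI-1640 with 2 mM L-glutamine and 10% FBS at 37 °C, 5% CO2, 100% humidity. Aqueous 0.01 M stocks, half-log serial dilutions in medium, typically 316 µM to 10 nM. 5000 cells/well exposed 4 days. MTT added for 2 h, detergent lysis, overnight dark at room temperature, A600 read. IC50 from rectangular hyperbolic fit of percent inhibition.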

MCF7 = assay: Growth inhibition of human MCF7 cells after 4 days by MTT assay; assay type: functional, cell-based; conditions: MCF7, 96 h
[1] = target: T1, Farnesyl pyrophosphate synthase (Homo sapiens, UniProt P14324); assay: Inhibition of human FPPS
T1 sequence (P14324 whole entry): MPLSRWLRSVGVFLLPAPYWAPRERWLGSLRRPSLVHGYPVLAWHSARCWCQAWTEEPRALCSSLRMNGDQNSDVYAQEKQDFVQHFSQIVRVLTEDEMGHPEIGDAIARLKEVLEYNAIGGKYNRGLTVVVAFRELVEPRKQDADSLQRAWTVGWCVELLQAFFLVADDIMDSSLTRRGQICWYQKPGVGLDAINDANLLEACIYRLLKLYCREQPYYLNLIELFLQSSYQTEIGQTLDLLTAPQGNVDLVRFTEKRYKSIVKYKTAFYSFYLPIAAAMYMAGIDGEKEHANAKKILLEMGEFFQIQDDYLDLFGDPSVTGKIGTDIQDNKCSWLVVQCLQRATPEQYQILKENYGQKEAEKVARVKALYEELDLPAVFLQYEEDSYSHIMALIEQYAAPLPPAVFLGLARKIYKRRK

SF-268 = assay: Growth inhibition of human SF268 cells after 4 days by MTT assay; assay type: functional, cell-based; conditions: SF-268, 96 h; how it was run: as §1

SMILES	IC50 (NCI-H460; read-out: IC50) [µM]	IC50 (NCI-H460; read-out: pIC50 (converted)) [µM]	IC50 (MCF7; read-out: IC50) [µM]	IC50 (MCF7; read-out: pIC50 (converted)) [µM]	IC50 ([1]; read-out: IC50) [µM]	IC50 (SF-268; read-out: IC50) [µM]	IC50 (SF-268; read-out: pIC50 (converted)) [µM]	IC50 ([1]; read-out: pIC50 (converted)) [µM]
CCCCCCCCCC[S+](C)CC(P(=O)([O-])O)P(=O)(O)O (centres undefined)	0.32	0.316	0.62	0.631	0.24	0.37	0.398	–
CCCCCCCCCCCCCCCCCCCC[S+](C)CC(P(=O)([O-])O)P(=O)(O)O (centres undefined)	1.15	1.26	0.95	1	27.4	1.49	1.58	0.251
CCCCCCCCCCCCCC[S+](C)CC(P(=O)([O-])O)P(=O)(O)O (centres undefined)	0.48	0.501	11	10	8.47	0.88	0.794	–
C[S+](CCCCCc1ccccc1)CC(P(=O)([O-])O)P(=O)(O)O (centres undefined)	23.4	25.1	21.4	20	–	17.9	15.8	–
C[S+](CCc1ccccc1)CCC(O)(P(=O)([O-])O)P(=O)(O)O (centres undefined)	183	–	251	–	–	198	–	–
CCCCCCCCCCCCCCCCCC[S+](C)CC(P(=O)([O-])O)P(=O)(O)O (centres undefined)	1.23	1.26	1.41	1.26	7.45	1.71	1.58	–
CCCCCCCC[S+](C)CC(P(=O)([O-])O)P(=O)(O)O (centres undefined)	12.3	12.6	21.4	20	–	14.7	15.8	–
C[S+](C)CCC(O)(P(=O)([O-])O)P(=O)(O)O (centres undefined)	95.1	–	258	–	9	100	–	–
C[S+](CCCOc1ccccc1)CC(O)(P(=O)([O-])O)P(=O)(O)O (centres undefined)	16.6	15.8	93.3	100	–	34.5	31.6	–
CCCCCCCC[S+](C)CCC(O)(P(=O)([O-])O)P(=O)(O)O (centres undefined)	25.7	25.1	32.4	31.6	–	20.3	20	–
C[S+](C)CC(O)(P(=O)([O-])O)P(=O)(O)O (centres undefined)	191	200	200	200	1.03	171	158	–
CCC[S+](C)CC(O)(P(=O)([O-])O)P(=O)(O)O (centres undefined)	74.1	79.4	162	158	–	96.1	100	–
O=P([O-])(O)C(C[S+]1CCCC1)P(=O)(O)O (centres undefined)	83.2	79.4	95.5	100	–	87.8	79.4	–
O=P([O-])(O)C(O)(C[S+]1CCCCC1)P(=O)(O)O (centres undefined)	209	200	302	316	–	240	251	–
C[S+](CCCOc1ccccc1)CCC(O)(P(=O)([O-])O)P(=O)(O)O (centres undefined)	151	–	184	–	–	171	–	–
C[S+](CCCc1ccccc1)CC(P(=O)([O-])O)P(=O)(O)O (centres undefined)	55	50.1	57.5	63.1	–	48.6	50.1	–

— ChEMBL document CHEMBL1138275, “Activity of sulfonium bisphosphonates on tumor cell lines” (J Med Chem, 2007)
